The record followed here is ChEMBL document CHEMBL4359873, “Benzothienoquinazolinones as new multi-target scaffolds: Dual inhibition of human Topoisomerase I and tubulin polymerization” (Eur J Med Chem, 2019).

For one assay, the system named is MCF7. In words: Antiproliferative activity against ER-alpha positive human MCF7 cells assessed as reduction in cell viability after 72 hrs by MTT assay. Format: functional, cell-based. The following applies: MCF7, 72 h. The method in brief: (§1)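 Cells seeded, grown 24 h in full medium, then serum-starved 24 h before compound exposure. Six concentrations (0.1, 1, 10, 20, 40, 100 µM) tested in triplicate; MTT absorbance read at 570 nm; results as % of basal, IC50 calculated. Means ± standard deviations. MCF-7 in DMEM-F12 with 5% NCS, MDA-MB-231 with 5% FBS, MCF-10A with 5% horse serum plus hEGF, insulin, hydrocortisone, cholera enterotoxin; 37 °C, 5% CO2.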

The next assay has as its system MCF-10A. In words: Cytotoxicity against human MCF10A cells assessed as reduction in cell viability after 72 hrs by MTT assay. Format: cell-based. In short, it runs like this:
as §1

The subject of another assay is MDA-MB-231. Briefly: Antiproliferative activity against triple negative human MDA-MB-231 cells assessed as reduction in cell viability after 72 hrs by MTT assay. Format: functional, cell-based. To be noted: MDA-MB-231, 72 h. In short, it runs like this:
as §1

For assay [1], the target named is T1, Tubulin (Bos taurus) (UniProt Q6B856+Q862L2+Q862F3). In words: Inhibition of bovine tubulin at 10 uM assessed as tubulin heterodimers assembly to form microtubule by measuring OD at 350nm in presence of GTP measured every 30 secs for 90 mins by turbidimetric assay. Format: protein assay. The method in brief: (§2)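 Kit-based assay: 60 µM tubulin in 1x PB-GTP with compound at 10 µM final (DMSO vehicle control), 37 °C, 10 s shaking before each reading. Turbidity read at 350 nm every 30 s for 90 min. Paclitaxel and Vinblastine at 10 µM final as stabilizing and destabilizing references.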

The target of assay [2] is DNA topoisomerase 2-alpha (Homo sapiens) (UniProt P11388). Briefly: Inhibition of human topoisomerase 2 mediated decatenation up to 100 uM using kinetoplast DNA as susbtrate after 1 hr by ethidium bromide staining based agarose gel electrophoresis.
The target is the same in assay [3]. Briefly: Inhibition of human topoisomerase 2 mediated decatenation at 50 uM using kinetoplast DNA as susbtrate after 1 hr by ethidium bromide staining based agarose gel electrophoresis. The method in brief: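 Decatenation in 20 µL with 0.2 µg kinetoplast DNA and 3 units hTopo II; compounds at 50 µM, 1 h at 37 °C.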
Assay [4] deals with T2, DNA topoisomerase 1 (Homo sapiens) (UniProt P11387).
T2 sequence (whole entry): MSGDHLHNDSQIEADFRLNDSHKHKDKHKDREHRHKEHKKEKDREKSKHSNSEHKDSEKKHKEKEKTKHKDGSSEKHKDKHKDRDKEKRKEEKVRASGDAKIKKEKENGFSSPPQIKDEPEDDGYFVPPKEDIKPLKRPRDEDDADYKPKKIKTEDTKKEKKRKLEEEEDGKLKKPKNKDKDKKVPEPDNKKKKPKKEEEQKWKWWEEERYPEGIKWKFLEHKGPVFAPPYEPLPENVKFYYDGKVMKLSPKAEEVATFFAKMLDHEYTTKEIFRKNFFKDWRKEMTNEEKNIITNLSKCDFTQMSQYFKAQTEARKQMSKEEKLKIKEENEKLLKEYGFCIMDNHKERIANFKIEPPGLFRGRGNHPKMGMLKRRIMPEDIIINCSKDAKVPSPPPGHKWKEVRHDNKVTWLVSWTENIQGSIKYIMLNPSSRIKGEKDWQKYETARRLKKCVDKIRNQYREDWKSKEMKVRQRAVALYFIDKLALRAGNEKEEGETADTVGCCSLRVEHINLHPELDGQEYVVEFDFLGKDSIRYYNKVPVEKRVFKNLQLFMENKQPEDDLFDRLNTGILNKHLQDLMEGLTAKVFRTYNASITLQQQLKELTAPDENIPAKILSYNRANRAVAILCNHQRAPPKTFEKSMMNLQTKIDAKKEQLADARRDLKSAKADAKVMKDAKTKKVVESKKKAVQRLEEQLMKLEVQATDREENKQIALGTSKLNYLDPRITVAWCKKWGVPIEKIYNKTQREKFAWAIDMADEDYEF
In words: Inhibition of recombinant human topoisomerase 1 mediated DNA relaxation assessed as uncleaved plasmid DNA at 50 uM using supercoiled pHOT1 plasmid as substrate after 1 hr by ethidium bromide staining based agarose gel electrophoresis. In short, it runs like this:
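Relaxation in 20 µL: 0.25 µg supercoiled pHOT1 in TE buffer, 2 units recombinant hTopo I, compound at 50 µM final, 1 h at 37 °C. Run on 1% agarose in 1x TAE without EB, then stained 30 min with EB (0.5 µg/mL), washed 15 min in water, viewed under UV. Three repeats.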

Assay [5] addresses T1, Tubulin (Bos taurus). In words: Inhibition of bovine tubulin assessed as decrease in tubulin polymerization gradually followed by steady state decrease measured after 15 mins by turbidimetric assay. Format: protein assay. In short, it runs like this: as §2
Assay [6] has as its target T1, Tubulin (Bos taurus). In words: Inhibition of bovine tubulin assessed as decrease in tubulin polymerization gradually followed by steady state decrease measured after 30 mins by turbidimetric assay. Format: protein assay. The method in brief: as §2

Active and inactive are the calls of the source. The calls are words filed in the database; no cut-off is given here.

Sequence of DNA topoisomerase 2-alpha (Homo sapiens) (P11388 whole entry): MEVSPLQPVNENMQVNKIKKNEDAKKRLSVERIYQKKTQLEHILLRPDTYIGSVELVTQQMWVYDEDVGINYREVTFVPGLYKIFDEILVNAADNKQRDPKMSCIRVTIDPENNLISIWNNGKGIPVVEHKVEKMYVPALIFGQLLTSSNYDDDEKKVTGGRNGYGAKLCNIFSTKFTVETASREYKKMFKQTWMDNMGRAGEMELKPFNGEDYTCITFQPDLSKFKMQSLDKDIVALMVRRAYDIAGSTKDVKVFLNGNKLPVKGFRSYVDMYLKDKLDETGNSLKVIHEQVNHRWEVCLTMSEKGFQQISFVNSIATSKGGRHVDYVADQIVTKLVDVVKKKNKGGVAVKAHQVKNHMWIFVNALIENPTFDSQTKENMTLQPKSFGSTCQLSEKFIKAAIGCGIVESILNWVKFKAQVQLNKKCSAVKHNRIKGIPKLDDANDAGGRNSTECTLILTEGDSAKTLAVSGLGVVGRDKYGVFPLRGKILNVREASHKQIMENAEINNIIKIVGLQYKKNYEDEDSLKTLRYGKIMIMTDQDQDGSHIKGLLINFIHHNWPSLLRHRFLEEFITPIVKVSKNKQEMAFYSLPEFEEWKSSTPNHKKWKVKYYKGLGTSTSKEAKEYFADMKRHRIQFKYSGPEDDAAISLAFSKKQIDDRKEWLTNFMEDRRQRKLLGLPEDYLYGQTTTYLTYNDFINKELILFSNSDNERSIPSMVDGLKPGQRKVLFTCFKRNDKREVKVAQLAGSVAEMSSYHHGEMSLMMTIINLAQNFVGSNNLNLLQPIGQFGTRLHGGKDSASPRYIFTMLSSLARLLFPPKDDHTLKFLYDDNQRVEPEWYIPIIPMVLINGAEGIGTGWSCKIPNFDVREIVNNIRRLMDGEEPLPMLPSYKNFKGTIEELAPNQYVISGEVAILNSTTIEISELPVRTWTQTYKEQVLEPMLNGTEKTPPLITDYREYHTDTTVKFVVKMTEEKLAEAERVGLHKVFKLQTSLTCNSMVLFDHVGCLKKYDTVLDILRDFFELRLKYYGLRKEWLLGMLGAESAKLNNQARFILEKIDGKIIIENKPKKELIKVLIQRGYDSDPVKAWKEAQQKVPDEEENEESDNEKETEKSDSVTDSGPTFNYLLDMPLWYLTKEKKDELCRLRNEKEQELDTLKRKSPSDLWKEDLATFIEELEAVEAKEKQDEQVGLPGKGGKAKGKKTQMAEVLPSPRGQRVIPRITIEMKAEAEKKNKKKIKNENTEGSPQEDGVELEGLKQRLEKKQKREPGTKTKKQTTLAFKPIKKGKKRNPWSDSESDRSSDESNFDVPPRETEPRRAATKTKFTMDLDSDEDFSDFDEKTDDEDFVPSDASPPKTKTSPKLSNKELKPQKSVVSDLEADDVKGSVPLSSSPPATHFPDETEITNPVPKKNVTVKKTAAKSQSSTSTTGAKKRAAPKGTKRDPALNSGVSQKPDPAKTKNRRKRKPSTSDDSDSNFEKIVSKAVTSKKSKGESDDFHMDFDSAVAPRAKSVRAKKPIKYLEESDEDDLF

For `CCCCNc1nc2ccc3c4ccccc4sc3c2c(=O)[nH]1`, the IC50 is 74.5 µM with MCF7, above 100 µM in the assay on MCF-10A and 38.9 µM in the assay with MDA-MB-231.

With `CCCCCN(CCCCC)c1nc2ccc3c4ccccc4sc3c2c(=O)[nH]1`, the IC50 in the assay with MCF7 was 75.2 µM; in the assay on MCF-10A, above 100 µM; in the assay on MDA-MB-231 it was 42.4 µM.

Turning to `O=c1[nH]c(N2CCOCC2)nc2ccc3c4ccccc4sc3c12`, the IC50 in the assay with MCF7 was 21.2 µM; with MCF-10A, above 100 µM; with MDA-MB-231, 9.43 µM.

Turning to `CCCNc1nc2ccc3c4ccccc4sc3c2c(=O)[nH]1`, the OD on Tubulin (Bos taurus) [1] is 0.24. In addition, the inhibition result in [2] and in assay [3] was “inactive” throughout. Moreover, the inhibition entry (in assay [4]; at Tubulin (Bos taurus) [5]) was “Active” each time. Further, the IC50 with MCF7 is 40.7 µM; with MCF-10A it was above 100 µM; in the assay on MDA-MB-231, 3.88 µM.

On to `CC[C@]1(O)C[C@@H]2CN(CCc3c([nH]c4ccccc34)[C@@](C(=O)OC)(c3cc4c(cc3OC)N(C)[C@H]3[C@@](O)(C(=O)OC)[C@H](OC(C)=O)[C@]5(CC)C=CCN6CC[C@]43[C@@H]65)C2)C1` [VINBLASTINE], for which the OD on Tubulin (Bos taurus) [1] worked out at 0.2. In addition, the IC50 in the assay with MCF7 was determined as 15 µM; in the assay with MCF-10A, 25.9 µM.

For `CC(=O)O[C@H]1C(=O)[C@@]2(C)[C@H]([C@H](OC(=O)c3ccccc3)[C@]3(O)C[C@H](OC(=O)[C@H](O)[C@@H](NC(=O)c4ccccc4)c4ccccc4)C(C)=C1C3(C)C)[C@]1(OC(C)=O)CO[C@@H]1C[C@@H]2O`, at Tubulin (Bos taurus) [1], the OD was found to be 0.52.

On to `Cc1c2ccncc2c(C)c2c1[nH]c1ccccc12` [ELLIPTECINE], for which the inhibition result in assay [4] was “Active”. Further, the figures for the IC50 with MCF-10A and in the assay on MDA-MB-231 were 1.2 µM and 1.85 µM, respectively.

In the case of `O=c1[nH]c(NC2CCCC2)nc2ccc3c4ccccc4sc3c12`, the figures for the IC50 in the assay on MCF7, in the assay with MCF-10A and with MDA-MB-231 were 45.6 µM, above 100 µM and 5.59 µM, respectively.

`CCCN(CCC)c1nc2ccc3c4ccccc4sc3c2c(=O)[nH]1`: the inhibition result on Tubulin (Bos taurus) [6] is “Active”. In addition, the OD at Tubulin (Bos taurus) [1] came out at 0.26. Moreover, the inhibition result in [2] and in assay [3] was “inactive” in each case. Moreover, the concentration for half-maximal inhibition (IC50) in the assay with MCF7 is 42 µM; in the assay with MCF-10A, above 100 µM; in the assay with MDA-MB-231, 4.69 µM.
